The target of experiment [1] is T1, Melanocyte-stimulating hormone receptor (Homo sapiens, UniProt Q01726). The experiment can be described thus: Displacement of [125I][Nle4,Dphe7]-alpha-MSH from human MC1R expressed in HEK293 cells at 10 uM. The experiment is classed as cell-based. The essentials:
(§1)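 Stably transfected HEK293 cells for each hMCR were seeded 48 h ahead at 100 000 cells/well. Buffer was MEM with 25 mM HEPES pH 7.4, 0.2% BSA, 1 mM 1,10-phenanthroline, leupeptin and bacitracin. […] After washing, cells were lysed in NaOH/Triton and counted by γ counter. Binding was scored at 10^-5 M.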

For experiment [2], the target named is T1, Melanocyte-stimulating hormone receptor. The experiment is classed as functional, cell-based, HEK293.
For experiment [3], the target named is T2, Melanocortin receptor 3 (Homo sapiens, UniProt P41968). In kind it is functional, cell-based, HEK293.
For experiment [4], the target named is T3, Melanocortin receptor 5 (Homo sapiens, UniProt P33032). In kind it is functional, cell-based, HEK293.
For experiment [5], the target named is T4, Melanocortin receptor 4 (Homo sapiens, UniProt P32245). In kind it is functional, cell-based, HEK293.
Experiment [6] concerns the target T4, Melanocortin receptor 4. The experiment can be described thus: biochemical. The experiment is classed as cell-based, HEK293.
The target of experiment [7] is T1, Melanocyte-stimulating hormone receptor. The experiment can be described thus: biochemical. The experiment is classed as cell-based, HEK293.
For experiment [8], the target named is T3, Melanocortin receptor 5. As to the kind of experiment: biochemical. In kind it is cell-based, HEK293.
The target in experiment [9] is T2, Melanocortin receptor 3. As to the kind of experiment: biochemical. The experiment is classed as cell-based, HEK293.
For experiment [10], the target named is T2, Melanocortin receptor 3. As to the kind of experiment: Displacement of [125I][Nle4,Dphe7]-alpha-MSH from human MC3R expressed in HEK293 cells at 10 uM. The experiment is classed as cell-based. (Loss of bound radioactivity is the signal in a displacement assay; it reports binding, not function.)
The target in experiment [11] is T3, Melanocortin receptor 5. As to the kind of experiment: Displacement of [125I][Nle4,Dphe7]-alpha-MSH from human MC5R expressed in HEK293 cells at 10 uM. In kind it is cell-based.
Experiment [12] concerns the target T4, Melanocortin receptor 4. As to the kind of experiment: Displacement of [125I][Nle4,Dphe7]-alpha-MSH from human MC4R expressed in HEK293 cells at 10 uM. In kind it is cell-based. The essentials: as §1

T4 sequence (P32245 whole entry): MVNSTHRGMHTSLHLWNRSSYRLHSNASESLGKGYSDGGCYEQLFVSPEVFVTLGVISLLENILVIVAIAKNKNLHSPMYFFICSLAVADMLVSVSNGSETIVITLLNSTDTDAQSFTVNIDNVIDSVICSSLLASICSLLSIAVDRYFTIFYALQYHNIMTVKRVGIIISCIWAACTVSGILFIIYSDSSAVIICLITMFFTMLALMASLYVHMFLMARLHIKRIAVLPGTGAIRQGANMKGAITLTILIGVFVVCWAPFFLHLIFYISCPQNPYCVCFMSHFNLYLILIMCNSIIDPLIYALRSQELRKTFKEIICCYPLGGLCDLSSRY
T3 sequence (P33032 whole entry): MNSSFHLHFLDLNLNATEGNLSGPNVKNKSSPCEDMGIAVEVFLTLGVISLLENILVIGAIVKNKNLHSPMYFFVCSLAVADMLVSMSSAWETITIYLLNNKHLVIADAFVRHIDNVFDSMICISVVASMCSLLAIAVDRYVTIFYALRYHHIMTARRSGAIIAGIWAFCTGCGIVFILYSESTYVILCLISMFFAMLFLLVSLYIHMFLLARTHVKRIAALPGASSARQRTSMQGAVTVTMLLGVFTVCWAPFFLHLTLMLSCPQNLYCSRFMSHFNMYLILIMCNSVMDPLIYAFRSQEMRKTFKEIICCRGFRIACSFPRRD
T2 sequence (P41968 whole entry): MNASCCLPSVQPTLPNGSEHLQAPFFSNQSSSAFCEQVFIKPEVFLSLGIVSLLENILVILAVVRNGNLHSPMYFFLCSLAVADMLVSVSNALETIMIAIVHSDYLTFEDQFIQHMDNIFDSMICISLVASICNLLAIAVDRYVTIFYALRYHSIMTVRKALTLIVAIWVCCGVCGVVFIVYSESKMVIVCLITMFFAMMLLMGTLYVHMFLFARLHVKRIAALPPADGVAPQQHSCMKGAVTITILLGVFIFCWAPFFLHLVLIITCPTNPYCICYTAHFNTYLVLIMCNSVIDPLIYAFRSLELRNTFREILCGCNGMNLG
T1 sequence (Q01726 whole entry): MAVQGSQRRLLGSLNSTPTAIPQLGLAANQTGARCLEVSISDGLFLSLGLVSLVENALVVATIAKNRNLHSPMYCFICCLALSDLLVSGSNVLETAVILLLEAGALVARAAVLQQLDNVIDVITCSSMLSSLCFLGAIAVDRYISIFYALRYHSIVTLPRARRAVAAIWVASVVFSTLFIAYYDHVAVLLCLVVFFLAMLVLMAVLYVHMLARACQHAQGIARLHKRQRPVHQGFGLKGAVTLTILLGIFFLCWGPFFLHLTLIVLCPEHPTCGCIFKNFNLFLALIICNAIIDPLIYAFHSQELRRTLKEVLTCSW

The IC50 is the concentration that inhibits the measured activity by half. Turning to `CCCC[C@H](NC(C)=O)C(=O)N[C@H]1CC(=O)NCCCC[C@@H](C(N)=O)NC(=O)[C@H](Cc2c[nH]c3ccccc23)NC(=O)[C@@H]2C[C@H](NC(=N)N)CN2C(=O)[C@@H](Cc2ccccc2)NC(=O)[C@H](Cc2cnc[nH]2)NC1=O`, the IC50 entry in experiment [1] was “Not Active”.

Broadly, the EC50 is the concentration needed to bring the measured effect to its halfway point. Lower therefore signals an effect from little substance. As to `CCCC[C@H](NC(C)=O)C(=O)N[C@H]1CC(=O)NCCCC[C@@H](C(N)=O)NC(=O)[C@H](Cc2c[nH]c3ccccc23)NC(=O)[C@H](CCCN=C(N)N)NC(=O)[C@@H](Cc2ccccc2)NC(=O)[C@@H]2C[C@@H](N=C(N)N)CN2C1=O`, the EC50 in experiment [2] turned out to be 820 nM; in experiment [3], 14 nM; in experiment [4], 1.6 nM; in experiment [5] it was 3500 nM. The IC50 is 0.6 nM in [6], 2.7 nM in experiment [7], 2.5 nM in [8] and 1 nM in [9].

As for `CCCC[C@H](NC(C)=O)C(=O)N[C@H]1CC(=O)NCCCC[C@@H](C(N)=O)NC(=O)[C@H](Cc2c[nH]c3ccccc23)NC(=O)[C@@H]2C[C@@H](NC(=N)N)CN2C(=O)[C@@H](Cc2ccc3ccccc3c2)NC(=O)[C@H](Cc2cnc[nH]2)NC1=O`, the EC50 in experiment [2] is 19000 nM. The same compound registered a half-inhibitory concentration (IC50) in [7] of 400 nM.

Turning to `CCCC[C@H](NC(=O)[C@@H](NC(=O)[C@H](Cc1ccc(O)cc1)NC(C)=O)C(C)C)C(=O)NCC(=O)N[C@@H](Cc1cnc[nH]1)C(=O)N[C@H](Cc1ccccc1)C(=O)N1CCC[C@H]1C(=O)N[C@@H](Cc1c[nH]c2ccccc12)C(=O)N[C@@H](CC(=O)O)C(=O)N[C@@H](CCCNC(=N)N)C(=O)N[C@@H](Cc1ccccc1)C(=O)NCC(N)=O`, the figures for the EC50 in experiment [2] and in experiment [5] were 120 nM and 210 nM, respectively. The half-inhibitory concentration (IC50) result is “Not Active” in experiment [10], “Not Active” in [11], 270 nM in experiment [6] and 190 nM in experiment [7].

As for `CCCC[C@H](NC(C)=O)C(=O)N[C@H]1CC(=O)NCCCC[C@@H](C(N)=O)NC(=O)[C@H](Cc2c[nH]c3ccccc23)NC(=O)[C@@H]2CCCN2C(=O)[C@@H](Cc2ccccc2)NC(=O)[C@H](Cc2cnc[nH]2)NC1=O`, in experiment [2], the EC50 was more than 1000 nM. In experiment [7], this compound came in with an IC50 of more than 4800 nM.

Regarding `CCCC[C@H](NC(=O)[C@@H](NC(=O)[C@H](Cc1ccc(O)cc1)NC(C)=O)C(C)C)C(=O)NCC(=O)N[C@@H](Cc1cnc[nH]1)C(=O)N[C@H](Cc1ccccc1)C(=O)N1C[C@H](NC(=N)N)C[C@H]1C(=O)N[C@@H](Cc1c[nH]c2ccccc12)C(=O)N[C@@H](CC(=O)O)C(=O)N[C@@H](CCCNC(=N)N)C(=O)N[C@@H](Cc1ccccc1)C(=O)NCC(N)=O`, in experiment [2], the midpoint of the response, the EC50, lay at 1400 nM. Also, the IC50 entry was “Not Active” in experiment [10], “Not Active” in experiment [11], “Not Active” in experiment [12] and 830 nM in experiment [7].

As to `CCCC[C@H](NC(C)=O)C(=O)N[C@H]1CC(=O)NCCCC[C@@H](C(N)=O)NC(=O)[C@H](Cc2c[nH]c3ccccc23)NC(=O)[C@H](CCCN=C(N)N)NC(=O)[C@@H](Cc2ccccc2)NC(=O)[C@@H]2C[C@H](N=C(N)N)CN2C1=O`, the EC50 in [2] was 2700 nM; in experiment [3], 2500 nM; in [4], 21 nM; in experiment [5], 41 nM. Further, the figures for the IC50 in experiment [6] and in experiment [9] were 5.7 nM and 2.8 nM, respectively.

As to `CCCC[C@H](NC(C)=O)C(=O)N[C@H]1CC(=O)NCCCC[C@@H](C(N)=O)NC(=O)[C@H](Cc2c[nH]c3ccccc23)NC(=O)[C@@H]2CCCN2C(=O)[C@@H](Cc2ccc3ccccc3c2)NC(=O)[C@H](Cc2cnc[nH]2)NC1=O`, in experiment [2], a half-maximal effect (EC50) was put at 160 nM. This compound had an IC50 in [7] of 600 nM.

In turn, `CCCC[C@H](NC(C)=O)C(=O)N[C@H]1CC(=O)NCCCC[C@@H](C(N)=O)NC(=O)[C@H](Cc2c[nH]c3ccccc23)NC(=O)[C@@H]2C[C@H](N=C(N)N)CN2C(=O)[C@@H](Cc2ccc3ccccc3c2)NC(=O)[C@H](Cc2cnc[nH]2)NC1=O` returned an IC50 in experiment [7] of more than 3000 nM.

With `CCCC[C@H](NC(=O)[C@@H](NC(=O)[C@H](Cc1ccc(O)cc1)NC(C)=O)C(C)C)C(=O)NCC(=O)N[C@@H](Cc1cnc[nH]1)C(=O)N[C@H](Cc1ccccc1)C(=O)N1C[C@@H](NC(=N)N)C[C@H]1C(=O)N[C@@H](Cc1c[nH]c2ccccc12)C(=O)N[C@@H](CC(=O)O)C(=O)N[C@@H](CCCNC(=N)N)C(=O)N[C@@H](Cc1ccccc1)C(=O)NCC(N)=O`, the 50% effective concentration (EC50) in experiment [2] was more than 5000 nM. Besides, the IC50 entry in experiment [10] is “Not Active”; in experiment [11], “Not Active”; in experiment [12], “Not Active”; in [7], 1000 nM.

(Values after ChEMBL document CHEMBL1136994, “Substitution of arginine with proline and proline derivatives in melanocyte-stimulating hormones leads to selectivity for human melanocortin 4 receptor” (J Med Chem, 2009).)
